Results published in ChEMBL document CHEMBL4842338, “System-oriented optimization of multi-target 2,6-diaminopurine derivatives: Easily accessible broad-spectrum antivirals active against flaviviruses, influenza virus and SARS-CoV-2” (Eur J Med Chem, 2021).

What was measured:
[1] = Selectivity index, ratio of CC50 for human A549 cells to IC50 for Influenza A Puerto Rico/8/34/H1N1 infected in human A549 cells; assay type: toxicity, cell-based; settings: read-out: Selectivity Index
Outline: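 MDCK or A549 cells (2.5 × 10⁵/well) infected with A/Puerto Rico/8/34 H1N1 for 1 h at 37 °C, then washed. Compound (0.5–20 μM) added in 2% FBS medium for 24 h, with DMSO final ≤0.2%. Virus in supernatants read by hemagglutination. CC₅₀ by MTT (2 × 10⁴ cells/well, same concentrations, 24 h, absorbance 570 nm). SI = CC₅₀/IC₅₀.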

Influenza A virus [2] = assay: Antiviral activity against Influenza A Puerto Rico/8/34/H1N1 infected in human A549 cells assessed as inhibition of viral replication after 24 hrs by hemagglutination assay; assay type: functional, organism-based; settings: A/Puerto Rico/8/1934(H1N1), A549, 24 h
[3] = Cytotoxicity against human A549 cells assessed as reduction in cell viability measured after 24 hrs by MTT assay; assay type: cell-based; settings: A549 cells
[4] = Cytotoxicity against human Huh-7 cells assessed as reduction in cell viability by Celltiter-Glo luminescent cell viability assay; assay type: cell-based; settings: Huh-7 cells
Outline: (§1)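 Compound-exposed cells assessed by CellTiter-Glo luminescence versus DMSO control; CC50 from dose-response.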

dengue virus type 2 [5] = assay: Antiviral activity against Dengue virus serotype 2 New Guinea C infected in pre-seeded Huh-7 cells assessed as inhibition of viral replication incubated for 72 hrs by immunodetection based direct yield reduction assay; assay type: functional, organism-based; settings: Dengue virus, New Guinea C, Huh-7, 72 h; read-out: IC50
dengue virus type 2 [6] = assay: Antiviral activity against Dengue virus serotype 2 New Guinea C infected in pre-seeded Huh-7 cells assessed as inhibition of viral replication incubated for 72 hrs by immunodetection based plaque reduction assay; assay type: functional, organism-based; settings: Huh-7, 72 h
[7] = Selectivity index, ratio of CC50 for human Huh-7 cells to IC50 for Dengue virus serotype 2 New Guinea C infected in pre-seeded Huh-7 cells assessed as inhibition of viral replication incubated for 72 hrs by immunodetection based secondary yield reduction assay; assay type: toxicity, cell-based; settings: read-out: Selectivity Index
[8] = Selectivity index, ratio of CC50 for human Huh-7 cells to IC50 for Dengue virus serotype 2 New Guinea C infected in pre-seeded Huh-7 cells assessed as inhibition of viral replication incubated for 72 hrs by immunodetection based direct yield reduction assay; assay type: toxicity, cell-based; settings: read-out: Selectivity Index
Outline: (§2)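 Direct yield reduction in Huh7 cells (7000/well), infected with 50 TCID₅₀ of DENV or ZIKV, or 25 TCID₅₀ of WNV. Adsorption 1 h at 37 °C, then virus removed and serial compound dilutions added. Incubated 72 h (DENV, ZIKV) or 48 h (WNV). Viral antigen immunodetected on the monolayer. IC₅₀ by non-linear regression, mean of three experiments. SI = CC₅₀ (Huh7, CellTiter-Glo luminescence)/IC₅₀.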

[9] = Selectivity index, ratio of CC50 for human Huh-7 cells to IC50 for Dengue virus serotype 2 New Guinea C infected in pre-seeded Huh-7 cells assessed as inhibition of viral replication incubated for 72 hrs by immunodetection based plaque reduction assay; assay type: toxicity, cell-based; settings: read-out: Selectivity Index
Zika virus [10] = assay: Antiviral activity against Zika virus H/PF/2013 infected in pre-seeded Huh-7 cells assessed as inhibition of viral replication incubated for 72 hrs by immunodetection based secondary yield reduction assay; assay type: functional, organism-based; settings: H/PF/2013, Huh-7, 72 h
Zika virus [11] = assay: Antiviral activity against Zika virus H/PF/2013 infected in pre-seeded Huh-7 cells assessed as inhibition of viral replication incubated for 72 hrs by immunodetection based direct yield reduction assay; assay type: functional, organism-based; settings: H/PF/2013, Huh-7, 72 h; outline: as §2
Zika virus [12] = assay: Antiviral activity against Zika virus H/PF/2013 infected in pre-seeded Huh-7 cells assessed as inhibition of viral replication incubated for 72 hrs by immunodetection based plaque reduction assay; assay type: functional, organism-based; settings: H/PF/2013, Huh-7, 72 h
[13] = Selectivity index, ratio of CC50 for human Huh-7 cells to IC50 for Zika virus H/PF/2013 infected in pre-seeded Huh-7 cells assessed as inhibition of viral replication incubated for 72 hrs by immunodetection based secondary yield reduction assay; assay type: toxicity, cell-based; settings: read-out: Selectivity Index
[14] = Selectivity index, ratio of CC50 for human Huh-7 cells to IC50 for Zika virus H/PF/2013 infected in pre-seeded Huh-7 cells assessed as inhibition of viral replication incubated for 72 hrs by immunodetection based direct yield reduction assay; assay type: toxicity, cell-based; settings: read-out: Selectivity Index; outline: as §2
[15] = Selectivity index, ratio of CC50 for human Huh-7 cells to IC50 for Zika virus H/PF/2013 infected in pre-seeded Huh-7 cells assessed as inhibition of viral replication incubated for 72 hrs by immunodetection based plaque reduction assay; assay type: toxicity, cell-based; settings: read-out: Selectivity Index
West Nile virus [16] = assay: Antiviral activity against West Nile virus lineage 1 (Italy/2009) infected in pre-seeded Huh-7 cells assessed as inhibition of viral replication incubated for 48 hrs by immunodetection based direct yield reduction assay; assay type: functional, organism-based; settings: West Nile virus, lineage 1 (Italy/2009), Huh-7, 48 h; read-out: IC50
West Nile virus [17] = assay: Antiviral activity against West Nile virus lineage 1 (Italy/2009) infected in pre-seeded Huh-7 cells assessed as inhibition of viral replication incubated for 48 hrs by immunodetection based plaque reduction assay; assay type: functional, organism-based; settings: Huh-7, 48 h
[18] = Selectivity index, ratio of CC50 for human Huh-7 cells to IC50 for West Nile virus lineage 1 (Italy/2009) infected in pre-seeded Huh-7 cells assessed as inhibition of viral replication incubated for 48 hrs by immunodetection based direct yield reduction assay; assay type: toxicity, cell-based; settings: read-out: Selectivity Index; outline: as §2
[19] = Selectivity index, ratio of CC50 for human Huh-7 cells to IC50 for West Nile virus lineage 1 (Italy/2009) infected in pre-seeded Huh-7 cells assessed as inhibition of viral replication incubated for 48 hrs by immunodetection based plaque reduction assay; assay type: toxicity, cell-based; settings: read-out: Selectivity Index
[20] = Cytotoxicity against MDCK cells assessed as reduction in cell viability measured after 24 hrs by MTT assay; assay type: cell-based, Canis lupus familiaris; settings: dog, MDCK cells
Influenza A virus [21] = assay: Antiviral activity against Influenza A Puerto Rico/8/34/H1N1 infected in MDCK cells assessed as inhibition of viral replication measured in supernatants of infected cells after 24 hrs by hemagglutination assay; assay type: functional, organism-based; settings: A/Puerto Rico/8/1934(H1N1)
[22] = Cytotoxicity against African green monkey Vero E6 cells infected with SARS-COV-2 by celltiter-glo luminescent cell viability assay; assay type: cell-based, Vero C1008; settings: chlorocebus sabaeus, Vero E6 cells infected with SARS-COV-2; outline: as §1
SARS-CoV-2 [23] = assay: Antiviral activity against SARS-COV 2 infected in monkey Vero E6 cells assessed as inhibition of viral replication at MOI of 0.01 and incubated after 2 hrs post infection for 48 hrs by direct yield reduction assay; assay type: functional, organism-based; settings: Severe acute respiratory syndrome coronavirus 2, Vero C1008
[24] = Cytotoxicity against human Calu-3 cells infected with SARS-COV-2 by celltiter-glo luminescent cell viability assay; assay type: cell-based; settings: Calu-3 cells infected with SARS-COV-2; outline: as §1
SARS-CoV-2 [25] = assay: Antiviral activity against SARS-COV 2 infected in human Calu-3 cells assessed as inhibition of viral replication at MOI of 0.01 and incubated after 2 hrs post infection for 48 hrs by direct yield reduction assay; assay type: functional, organism-based; settings: Severe acute respiratory syndrome coronavirus 2, Calu-3
[26] = Selectivity index, ratio of CC50 for human Calu-3 cells infected with SARS-COV-2 to IC50 for SARS-COV 2 infected in human Calu-3 cells; assay type: toxicity, cell-based; settings: read-out: Selectivity Index
SARS-CoV-2 [27] = assay: Antiviral activity against SARS-COV 2 infected in human Calu-3 cells assessed as inhibition of viral replication at MOI of 0.01 followed by removal of test compound after cell virus adsorption incubated for 72 hrs by ENTRY-DYRA method; assay type: functional, organism-based; settings: Severe acute respiratory syndrome coronavirus 2, Calu-3, 72 h

**Q.** Which selectivity ratio [1] does the source give for `NC(=O)c1ncn([C@@H]2O[C@H](CO)[C@@H](O)[C@H]2O)n1` [RIBAVIRIN] here?
**A.** > 1.3

**Q.** What about the IC50 (Influenza A virus [2]) of the same compound?
**A.** 37.4 µM

**Q.** And the CC50 at 24 h [3]?
**A.** > 50 µM

**Q.** And the CC50 [4]?
**A.** 200 µM

**Q.** What about the IC50 (dengue virus type 2 [5]) of the same compound?
**A.** 7.6 µM

**Q.** And the IC50 (dengue virus type 2 [6])?
**A.** 4.1 µM

**Q.** And the selectivity ratio at 72 h [7]?
**A.** 50

**Q.** And the selectivity ratio at 72 h [8]?
**A.** 26

**Q.** And the selectivity ratio at 72 h [9]?
**A.** 49

**Q.** And the IC50 (Zika virus [10])?
**A.** 4.4 µM

**Q.** And the IC50 (Zika virus [11])?
**A.** 3.8 µM

**Q.** And the IC50 (Zika virus [12])?
**A.** 2.2 µM

**Q.** And the selectivity ratio at 72 h [13]?
**A.** 45

**Q.** And the selectivity ratio at 72 h [14]?
**A.** 53

**Q.** What about the selectivity ratio at 72 h [15] of the same compound?
**A.** 91

**Q.** What about the IC50 (West Nile virus [16]) of the same compound?
**A.** 9.5 µM

**Q.** And the IC50 (West Nile virus [17])?
**A.** 6.7 µM

**Q.** And the selectivity ratio at 48 h [18]?
**A.** 21

**Q.** And the selectivity ratio at 48 h [19]?
**A.** 30

**Q.** And the CC50 at 24 h [20]?
**A.** > 50 µM

**Q.** What about the IC50 (Influenza A virus [21]) of the same compound?
**A.** 9.5 µM

**Q.** What about the CC50 [22] of the same compound?
**A.** > 400 µM

**Q.** What about the IC50 (SARS-CoV-2 [23]) of the same compound?
**A.** 110 µM

**Q.** With `CN(C)C(=O)COC(=O)Cc1ccc(OC(=O)c2ccc(NC(=N)N)cc2)cc1` [CAMOSTAT] as the compound, how does the CC50 [24] read?
**A.** 200 µM

**Q.** And the IC50 (SARS-CoV-2 [25])?
**A.** 0.82 µM

**Q.** What about the selectivity ratio [26] of the same compound?
**A.** 243

**Q.** What about the IC50 (SARS-CoV-2 [27]) of the same compound?
**A.** 0.04 µM
